This is a sample that favours compounds with a hit; in the whole collection about 6.4% have one here.
WT yeast gro inh: growth inhibition of WT yeast, mitochondrial fusion screen; mitochondrial fusion phenotypic screen, WT strain; inhibition, % at 10 µM; 190,000 compounds, 2.1% hits; in the data active = inhibition above about 58%; tested in S. cerevisiae
EBV gp42 block: blocks Epstein-Barr virus glycoprotein 42 binding. inhibition, % (tested at 21.74 µM). Q1HVG2. AID 1085. 220,000 compounds, 0.42% hits. Fluorescence polarization binding assay, mP read-out; in the data active = inhibition above about 50%
Target sequence (Q1HVG2 whole entry, looked up): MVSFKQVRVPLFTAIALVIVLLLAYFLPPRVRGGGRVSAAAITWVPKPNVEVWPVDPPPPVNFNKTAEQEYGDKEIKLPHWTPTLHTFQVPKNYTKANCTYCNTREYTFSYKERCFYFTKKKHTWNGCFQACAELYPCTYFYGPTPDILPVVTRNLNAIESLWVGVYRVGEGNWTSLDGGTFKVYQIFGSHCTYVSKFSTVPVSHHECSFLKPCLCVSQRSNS
MPTP block: permeability transition pore inhibition; isolated mouse mitochondria, Ca2+ swelling absorbance, 30 min; inhibition, % at 10 µM; 360,000 compounds, 1.4% hits; AID 602449;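 active = inhibition of 50% or more, scaled per plate between neutral and stimulator controls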;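 note: 0% = DMSO wells given calcium and 100% = 1 mM EGTA wells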
CHOP inhibitor: inhibitors of CHOP induction in ER stress response; CHO-K1 CHOP-promoter luciferase, tunicamycin-induced, 15-18 h; inhibition, % at 10 µM; 220,000 compounds, 3.8% hits;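 active = compounds that reduced the stress-induced luciferase reporter signal by more than about 70% of percent inhibition, limit read from the data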;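 note: 0% = tunicamycin plus vehicle and 100% = wells without tunicamycin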
GRIN3A LBD mod: modulators (binders) of human NR3A ligand-binding domain. NR3A LBD differential scanning fluorimetry, Tm shift; 0% = protein alone, 100% = glycine-bound protein. Tm shift relative to glycine control, % at 25 µM. 340,000 compounds, 2.5% hits. AID 1259313;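 active = melting temperature shift of at least 10% of the positive control shift, at one fixed dose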
Tb MetRS inh: Trypanosoma brucei MetRS inhibition; purified T. brucei MetRS, ATP depletion, Kinase-Glo luminescence; inhibition, % at 11.9 µM; 360,000 compounds, 0.4% hits; AID 624268;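 active = inhibition above a per-plate cutoff of the control wells' mean inhibition plus 3 SD, cut at about 5.5% in these data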;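 note: 0% = DMSO wells median and 100% = median of wells with control inhibitor compound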
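technique = Kinase-Glo luminescence, ATP depletion format | system = purified MetRS (methionyl-tRNA synthetase) enzyme from Trypanosoma brucei | timing = 15 min preincubation, 2 h reaction, all 25 °C | evaluation = percent inhibition versus plate control medians | dosing = single dose, 11.9 µM final nominal, 0.9% final DMSO | also added = substrates ATP, L-methionine and bulk Escherichia coli tRNA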
MPTP counter: Rhodamine 123 counter-screen of mitochondrial pore hits; shares compounds with MPTP block; isolated mitochondria, membrane potential, Rhodamine 123 fluorescence; inhibition, % at 10 µM; 5,000 compounds, 78% hits; in the data active = inhibition above about 22%;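 note: 0% = DMSO vehicle and 100% = positive control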
MPTP swell DR: dose response confirmation of mitochondrial permeability transition pore inhibitors | shares compounds with MPTP block | isolated mitochondria swelling, absorbance | IC50, µM | 780 compounds, 58% hits | AID 651561; in the data active = IC50 below about 20 µM
MPTP cs DR: counter-screen for mitochondrial permeability transition pore inhibitors, dose response; 780 compounds, 49% hits; isolated mitochondria counterscreen, fluorescence read-out; AID 651564; shares compounds with MPTP block; IC50, µM; in the data active = IC50 below about 80 µM
Starred values were filed as active, the others as inactive; i = inactive; nt = no result given.

SMILES | WT yeast gro inh | EBV gp42 block | MPTP block | CHOP inhibitor | GRIN3A LBD mod | Tb MetRS inh | MPTP counter | others
COc1cc(/C=C2\S/C(=N/S(=O)(=O)c3ccccc3)NC2=O)c([N+](=O)[O-])cc1OC | 9 | 4 | -1 | 23 | -3 | -1 | nt
Fc1ccc(CNC(=S)Nc2cccc(C(F)(F)F)c2)cc1 | 58* | 9 | 100* | 24 | 7 | -1 | 85*
OC(COCc1ccccc1)Cn1cnc2ccccc21 (stereo not drawn) | -4 | -3 | 1 | 0 | 0 | -2 | nt
O=C(Nc1c(C(=O)C2CC2)oc2ccccc12)c1ccc(Cl)cc1 | 8 | -13 | 5 | 9 | -4 | 0 | nt
CCN(CC)S(=O)(=O)c1ccc(N/N=C(\C)c2cccnc2)nc1 | nt | nt | -1 | nt | -3 | 0 | nt
O=C(CN1CCC(n2nnc3cc(C(F)(F)F)ccc32)CC1)Nc1ccc2c(c1)OCCO2 | 0 | -23 | 2 | 43 | -1 | 0 | nt
Cc1ccc(NC(=S)NC(C)CCc2ccccc2)cc1C (stereo not drawn) | 68* | -3 | 86* | -23 | -2 | -1 | 97*
Cc1ccc(C(=O)Nc2nc(=O)n(C(=O)CC(C)C)s2)cc1 | 0 | -16 | 58* | 63 | -18 | -1 | 78*
O=C(/C(=N\Nc1ccc(Br)cc1)Sc1nnnn1-c1ccccc1)c1ccccc1 | 40 | -7 | 90* | 28 | 20* | 0 | 74*
CN(C)NC(=O)c1ccsc1NC(=O)c1ccc(S(=O)(=O)N2CCCC2)cc1 | nt | -12 | 0 | 6 | 1 | -1 | nt
Clc1ccc2c(c1)C(N1CCNCC1)Cc1ccccc1S2 (stereo not drawn) | 90 | 1 | 83* | 79* | -2 | -1 | -7
COc1ccc(OC(=O)NCCc2ccccc2)cc1 | nt | -8 | 2 | -26 | 1 | 0 | nt
ON=C1c2ccccc2-c2ccccc21 | nt | nt | -1 | nt | 0 | 0 | nt
O=C(Nc1ccc(Br)cc1)c1ccc(F)c(S(=O)(=O)NCc2cccs2)c1 | 37 | 9 | 97* | 93* | 18* | 2 | 94*
S=C(Nc1ccccc1Oc1ccccc1)Nc1cccc(Cl)c1Cl | 65* | -10 | 78* | 35 | -3 | 0 | 69*
O=C(COC(=O)c1cc[n+]([O-])cc1)Nc1ccc([N+](=O)[O-])cc1 | 3 | -16 | 0 | -7 | -2 | 0 | nt
Oc1ccc(Cl)c2cccnc12 | nt | nt | -4 | nt | -1 | 0 | nt
NC(=O)CCN1CCN(CCOC2Cc3cc(Cl)ccc3Sc3ccccc32)CC1 (stereo not drawn) | 39 | 5 | 62* | 5 | -1 | 0 | -8 | MPTP swell DR=>100;MPTP cs DR=>80
CC(C)c1cc(C(=O)Nc2cc(Br)ccc2O)no1 | 35 | 2 | 58* | 78* | -2 | 0 | 62*
COc1ccc2[nH]c(CN3CCC(CO)(CCOc4ccccc4)CC3)c(C)c2c1 | 19 | 6 | 66* | 30 | -3 | 0 | -16 | MPTP swell DR=5.8*;MPTP cs DR=>80
CN(c1ccccc1)S(=O)(=O)c1cccc(NC(=O)Nc2ccc(Cl)cc2C#N)c1 | -7 | -8 | 71* | 32 | -3 | 1 | 86*
O=[N+]([O-])c1ccc2nc(/C=C/c3ccc(Cl)cc3)[nH]c2c1 | 67* | -21 | 90* | 59 | 2 | 1 | 80*
CCCCOc1ccc(CSC(=N)N)cc1Cl | nt | -21 | 1 | 13 | -1 | 0 | nt
Cc1nn(-c2cc(C(F)(F)F)ccc2Cl)c2nc(C(Cl)(Cl)Cl)[nH]c(=O)c12 | nt | 0 | 78* | 9 | -5 | -1 | 82*
CCc1nc(SCc2ccc(OCC(C)C)cc2)n[nH]1 | nt | nt | 86* | nt | 0 | 0 | 67*
SMILES | WT yeast gro inh | EBV gp42 block | MPTP block | CHOP inhibitor | GRIN3A LBD mod | Tb MetRS inh | MPTP counter | others
CCCC(=O)Oc1c(S(=O)(=O)c2ccc(C)cc2)c(C)nn1C(C)(C)C | 22 | 6 | 1 | 40 | 0 | -1 | nt
CC(C)c1ccc(CNc2nc(NCC3CC3)nc3ccsc23)cc1 | nt | nt | 80* | nt | nt | 0 | 99*
COc1ccc(C(=O)Nc2ccccc2C(=O)N/N=C/c2ccco2)cc1 | 43 | 11 | 0 | -28 | -1 | -1 | nt
Cc1c(Cl)cccc1NC(=S)NCc1ccccc1Cl | 40 | -6 | 84* | 30 | -3 | -1 | 94*
COc1ccc(CCN(C(=O)Cn2nnc3ccccc32)C(C(=O)NCC2CCCO2)c2ccncc2)cc1OC (stereo not drawn) | -5 | -13 | 4 | 0 | -1 | 0 | nt
O=C(Nc1nnc(SCc2ccccc2)s1)c1cccc([N+](=O)[O-])c1 | 5 | 10 | 71* | 13 | 1 | -1 | 83*
Cn1c(N)c(C(=O)COC(=O)c2ccccn2)c(=O)n(C)c1=O | 5 | -22 | 1 | 16 | -3 | 0 | nt
O=C(C1CC(c2ccccc2O)=NO1)N1CCCCC1 (stereo not drawn) | -6 | -2 | 1 | -24 | 1 | 0 | nt
CCOc1cc(CNCCO)cc(Br)c1OCc1ccc(Cl)cc1 | 11 | -16 | 90* | 75* | -3 | -1 | -23 | MPTP swell DR=3.8*;MPTP cs DR=61*
O=C(N/N=C/c1coc2ccccc2c1=O)c1ccncc1 | nt | nt | 0 | nt | 2 | 0 | nt
CCCCCC(=O)N1C[C@@H](n2cc(-c3ccc(F)cc3)nn2)[C@H](O)C[C@@H]1c1ccc(C)cc1 | nt | nt | -1 | nt | nt | -1 | nt
Cc1cc(C(=O)Nn2c(-c3ccc(Br)cc3)nc3ccccc3c2=O)ccc1[N+](=O)[O-] | 68* | -5 | 67* | 91* | 8 | 6 | 87*
Cc1ccc2[nH]c(=O)c(CN(CCCN(C)C)C(=S)NCCc3ccccc3)cc2c1 | -6 | -4 | 86* | 16 | 1 | 1 | -10 | MPTP swell DR=12*;MPTP cs DR=>80
COc1cc(Cl)c(CN2CCC(CO)(CCOc3ccccc3)CC2)cc1OC | nt | nt | 2 | nt | -2 | 3 | nt
CCN/N=C(\Cc1nc2ccccc2[nH]1)c1ccccc1 | -9 | 5 | 1 | 19 | -3 | 0 | nt
O=C(CSc1ccc2ccccc2c1)NCc1cccs1 | -32 | -6 | -5 | 36 | 0 | -1 | nt
CC(C)OC(=O)Cn1c(=O)sc2ccccc21 | -19 | -5 | 0 | 8 | -2 | -1 | nt
CC(C)NC(=O)Nc1ccc2c(c1)C(=O)N([C@H](C)CO)C[C@H](C)[C@@H](CN(C)C(=O)Nc1ccc3c(c1)OCO3)O2 | nt | nt | -2 | nt | 0 | -1 | nt
Nc1c(C(=O)N2CCOCC2)sc(=S)n1-c1ccccc1 | -5 | -19 | 5 | -2 | 3 | 0 | nt
Cc1ccc(/C=N/NC(=O)c2ccco2)s1 | 2 | -18 | 2 | 8 | -5 | -1 | nt
O=C(c1cccc(S(=O)(=O)N2CCN(c3ccc(F)cc3)CC2)c1)N1CCCCCCC1 | nt | nt | 3 | nt | -2 | 0 | nt
Cc1cc(NC(=O)Nc2ccc(F)c(Cl)c2)no1 | -2 | -5 | 51* | 58 | -2 | 0 | 85*
